Our source for the GI50, CLH(app) and microsomal CLint values is ChEMBL document CHEMBL3352038, “Discovery of cytotoxic dolastatin 10 analogues with N-terminal modifications” (J Med Chem, 2014).

Non-standard residues stand in square brackets, D forms with d. Residues, ends and D or L forms follow the SMILES beside them. *: point of attachment. Dolaproine = CO[C@@H]([C@@H]1CCCN1)[C@@H](C)C(=O)O; Dil = CC[C@H](C)[C@H](NC)[C@@H](CC(=O)O)OC; Doe = c1ccc(C[C@H](N*)c2nccs2)cc1; NMeV = CN[C@H](C(=O)O)C(C)C; Ac3c = NC1(C(=O)O)CC1; Sar = CNCC(=O)O

The test system of data set [1] is BT-474. The experiment in a line: Cytotoxicity against human BT474 cells assessed as cell viability incubated fore 4 days by MTS assay. Type of data set: functional. Particulars: BT-474, 96 h. The procedure, abridged:
(§1)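 Cells seeded at low density in 96-well plates, dosed next day with 3-fold serial dilutions at 10 concentrations in duplicate. Incubated 4 days at 37C/5% CO2. Viability read by MTS reagent (1.5 h), absorbance at 490 nm. Four-parameter logistic fit. Reported as arithmetic mean GI50 (nM) with standard deviation over n individual runs, each run a duplicate readout.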
For orientation: Tetrazolium assays rely on reduction of a dye to a coloured formazan, in cell work by metabolically active cells.

Data set [2] deals with NCI-N87. The experiment in a line: Cytotoxicity against human NCI-N87 cells assessed as cell viability incubated fore 4 days by MTS assay. Type of data set: functional. The note with it: NCI-N87, 96 h. The procedure, abridged: as §1
Data set [3] concerns MDA-MB-361. The experiment in a line: Cytotoxicity against human MDA-MB-361 cells assessed as cell viability incubated fore 4 days by MTS assay. The data set is classed as functional. The note with it: MDA-MB-361, 96 h. Summed up:
as §1

The subject of data set [4] is Hepatocyte. The experiment in a line: Apparent intrinsic clearance in human liver hepatocytes at 1 uM. Type of data set: ADME, cell-based. The procedure, abridged: (§2)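 Apparent intrinsic clearance measured at 1 μM substrate in human liver microsomes (μl/min/mg) and in human hepatocytes (μl/min/million cells).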
The nature of data set [5]: Apparent intrinsic clearance in human liver microsomes at 1 uM. The data set is classed as ADME. The note with it: read-out: CLH(app). The procedure, abridged:
as §2
(Microsomes from liver hold many membrane-bound enzymes, among them those of drug oxidation.)

One may read the GI50 as the concentration at which growth is held to half of that of the control.

As to `CC[C@H](C)[C@@H]([C@@H](CC(=O)N1CCC[C@H]1[C@H](OC)[C@@H](C)C(=O)N[C@@H](Cc1ccccc1)c1nccs1)OC)N(C)C(=O)[C@@H](NC(=O)CNC)C(C)C` (H-[Sar]V[Dil][Dolaproine]-Doe), the values for the GI50 in data set [1], in data set [2] and in data set [3] were 0.49 nM, 1.2 nM and 0.69 nM, respectively.

In the case of `CC[C@H](C)[C@@H]([C@@H](CC(=O)N1CCC[C@H]1[C@H](OC)[C@@H](C)C(=O)N[C@@H](Cc1ccccc1)c1nccs1)OC)N(C)C(=O)[C@@H](NC(=O)C(C)(C)CNC)C(C)C`, the GI50 in data set [1] was found to be 0.25 nM; in data set [2], 1.1 nM; in data set [3] it was 0.41 nM.

Turning to `CC[C@H](C)[C@@H]([C@@H](CC(=O)N1CCC[C@H]1[C@H](OC)[C@@H](C)C(=O)N[C@@H](Cc1ccccc1)c1nccs1)OC)N(C)C(=O)[C@@H](NC(=O)[C@@]1(C)CCCCN1)C(C)C`, the figures for the GI50 in data set [1], in data set [2] and in data set [3] were 0.35 nM, 0.52 nM and 0.4 nM, respectively.

On to `CC[C@H](C)[C@@H]([C@@H](CC(=O)N1CCC[C@H]1[C@H](OC)[C@@H](C)C(=O)N[C@@H](Cc1ccccc1)c1nccs1)OC)N(C)C(=O)[C@@H](NC(=O)[C@@]1(F)CCNC1)C(C)C`, for which the GI50 was found to be 0.29 nM in data set [1], 1.1 nM in data set [2] and 0.6 nM in data set [3].

Take `CC[C@H](C)[C@@H]([C@@H](CC(=O)N1CCC[C@H]1[C@H](OC)[C@@H](C)C(=O)N[C@@H](Cc1ccccc1)c1nccs1)OC)N(C)C(=O)[C@@H](NC(=O)C1(N)CC1)C(C)C` (H-[Ac3c]V[Dil][Dolaproine]-Doe): the GI50 in data set [1] is 2.9 nM; in data set [2], 6.4 nM; in data set [3], 5.6 nM.

For `CC[C@H](C)[C@@H]([C@@H](CC(=O)N1CCC[C@H]1[C@H](OC)[C@@H](C)C(=O)N[C@@H](Cc1ccccc1)c1nccs1)OC)N(C)C(=O)[C@@H](NC(=O)[C@@H](NC)C(C)C)C(C)C` (H-[NMeV]V[Dil][Dolaproine]-Doe), the CLH(app) in data set [4] is 11 µL/min/mg. Moreover, the GI50 in data set [1] came to 0.12 nM; in data set [2], 0.3 nM; in data set [3], 0.09 nM. The microsomal CLint at 1 µM in data set [5] came out at 48 µL/min/mg.

For the compound `CC[C@H](C)[C@@H]([C@@H](CC(=O)N1CCC[C@H]1[C@H](OC)[C@@H](C)C(=O)N[C@@H](Cc1ccccc1)c1nccs1)OC)N(C)C(=O)[C@@H](NC(=O)C(C)(C)CN)C(C)C`, the values for the GI50 in data set [1], in data set [2] and in data set [3] were 0.25 nM, 1.4 nM and 0.81 nM, respectively.

As for `CC[C@H](C)[C@@H]([C@@H](CC(=O)N1CCC[C@H]1[C@H](OC)[C@@H](C)C(=O)N[C@@H](Cc1ccccc1)c1nccs1)OC)N(C)C(=O)[C@@H](NC(=O)[C@]1(F)CCNC1)C(C)C`, the GI50 in data set [1] is 0.16 nM; in data set [2] it was 0.59 nM; in data set [3], 0.25 nM.
